# Assay results reported in article PMC9529790 (Nature chemical biology, 2022).
# T1: ALDH1B1 (Homo sapiens, UniProt P30837)
# T1 sequence (P30837 18-517): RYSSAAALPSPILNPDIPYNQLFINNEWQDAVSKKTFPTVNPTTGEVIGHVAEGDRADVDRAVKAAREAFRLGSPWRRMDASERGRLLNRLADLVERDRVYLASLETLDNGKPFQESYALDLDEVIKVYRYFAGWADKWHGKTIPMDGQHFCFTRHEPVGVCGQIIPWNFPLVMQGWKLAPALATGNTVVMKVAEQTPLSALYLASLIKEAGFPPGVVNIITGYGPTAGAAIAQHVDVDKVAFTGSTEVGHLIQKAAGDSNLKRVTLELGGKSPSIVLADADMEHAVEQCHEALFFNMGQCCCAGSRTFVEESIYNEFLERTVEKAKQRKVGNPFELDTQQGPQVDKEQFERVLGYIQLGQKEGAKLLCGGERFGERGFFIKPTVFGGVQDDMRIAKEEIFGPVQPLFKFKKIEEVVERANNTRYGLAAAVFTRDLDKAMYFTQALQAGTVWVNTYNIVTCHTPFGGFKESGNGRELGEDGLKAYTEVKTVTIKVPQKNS
# T2: endogenous ALDH1B1 in live SW480 cells (Homo sapiens, UniProt P30837)
# T2 sequence (P30837 18-517): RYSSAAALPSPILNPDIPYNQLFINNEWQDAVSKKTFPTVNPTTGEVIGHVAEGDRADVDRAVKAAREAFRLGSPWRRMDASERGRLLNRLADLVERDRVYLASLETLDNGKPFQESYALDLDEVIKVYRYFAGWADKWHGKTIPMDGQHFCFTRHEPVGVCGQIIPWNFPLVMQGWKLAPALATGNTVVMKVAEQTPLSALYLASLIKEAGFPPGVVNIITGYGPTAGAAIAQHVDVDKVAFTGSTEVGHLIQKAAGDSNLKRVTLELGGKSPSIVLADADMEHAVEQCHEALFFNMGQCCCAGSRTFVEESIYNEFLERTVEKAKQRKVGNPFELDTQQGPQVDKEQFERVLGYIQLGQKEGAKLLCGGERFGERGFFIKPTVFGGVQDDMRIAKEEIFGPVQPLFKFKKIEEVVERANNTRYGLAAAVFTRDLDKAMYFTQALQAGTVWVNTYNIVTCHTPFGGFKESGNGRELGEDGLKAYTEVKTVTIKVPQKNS
# T3: ALDH1B1 (aldehyde dehydrogenase 1B1), human recombinant, mitochondria-targeting sequence removed (human), P30837
# T3 chain: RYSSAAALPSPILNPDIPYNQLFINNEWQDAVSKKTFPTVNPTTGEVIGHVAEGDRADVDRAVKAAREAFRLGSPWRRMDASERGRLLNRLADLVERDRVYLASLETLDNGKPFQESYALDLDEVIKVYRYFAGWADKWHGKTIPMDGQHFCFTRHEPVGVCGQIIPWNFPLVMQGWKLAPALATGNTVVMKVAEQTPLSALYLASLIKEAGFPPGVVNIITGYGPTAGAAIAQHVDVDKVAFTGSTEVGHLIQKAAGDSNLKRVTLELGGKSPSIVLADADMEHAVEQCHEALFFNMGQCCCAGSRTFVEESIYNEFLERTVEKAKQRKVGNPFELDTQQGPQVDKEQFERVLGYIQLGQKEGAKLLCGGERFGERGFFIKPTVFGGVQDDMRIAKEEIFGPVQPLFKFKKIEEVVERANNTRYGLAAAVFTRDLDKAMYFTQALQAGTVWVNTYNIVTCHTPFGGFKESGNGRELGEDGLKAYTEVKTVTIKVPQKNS
# Columns and labels:
# ALDH1B1 = molecular target: T1, ALDH1B1; experiment: ALDEFLUOR assay, ALDH1B1 transiently expressed in ALDH1A3-/- A375 cells; format: cell-based; conditions: flow cytometry
# Method in brief: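 ALDH1A3-knockout A375 cells were grown 24 h, then transfected with empty pCMV6, pCMV6-GFP (to estimate transfection efficiency) or pCMV6-ALDH1B1. Medium was changed at 24 h and cells grown another 24 h. Trypsinized cells in ALDEFLUOR buffer were exposed to test compound for 15 min at 37 °C with 5% CO2, then to ALDEFLUOR reagent for 30 min. Live single cells (DAPI gating) were analysed by flow cytometry; read-out is % of cells outside the negative-control gate (ALDEFLUOR vs SSC-A).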
# [1] = tested on: parental and 5-FU-resistant SW480 cell lines; experiment: Spheroid growth of parental and 5-FU-resistant SW480 lines; format: cell-based, human; conditions: spheroids
# Method in brief: (§1)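 SW480 cells were seeded on solidified Matrigel in RPMI-1640 spheroid medium containing 20 ng/mL EGF, 20 ng/mL FGF, heparin, N-2 supplement and penicillin/streptomycin. Seeding was 1,000 cells/well (96-well) or 5,000 cells/well (24-well). Test compound was added in medium and cultures were grown 7 days at 37 °C with 5% CO2. Spheroids were imaged by phase contrast (some stained with crystal violet), and small objects excluded before area analysis.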
# [2] = tested on: colorectal tumor PDO lines; experiment: Patient-derived organoid viability; format: cell-based, human; conditions: seven days treatment; CTO1-CTO4
# Method in brief: (§2)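 Organoids (wild-type colon or colorectal tumour) were dissociated with TrypLE plus 10 µM Y-27632. They were plated as 10-µL BME-2 domes at 1,000 cells/µL in WENR medium with 10 µM Y-27632 and 2.5 µM CHIR99021, and grown 3–5 days. Test compound at varying concentrations in WENR was then given for 7 days. Viability was read as resazurin metabolism with 10% Alamar Blue: 4 h for tumour PDOs, 6 h for wild-type PDOs, at 37 °C in the dark.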
# [3] = tested on: ALDH1B1 variants (E124G/N457G and V173I/N457G); experiment: Inhibitor resistance of ALDH1B1 mutants; format: biochemical, human
# Method in brief: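 A375 ALDH1A3-knockout cells were transfected (3:1 DNA:FuGENE HD) with wild-type or mutant pCMV6-ALDH1B1 and grown 48 h. Cells in ALDEFLUOR buffer received ALDEFLUOR reagent. Within 10 s, aliquots were moved to tubes holding DMSO, DEAB (1.5 mM stock in EtOH) or test compound (100 µM or 10 µM stocks in DMSO). Tubes were incubated 30 min at 37 °C, cells pelleted, and analysed by flow cytometry.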
# [4] = molecular target: T2, endogenous ALDH1B1 in live SW480 cells; experiment: Cellular thermal shift assay; format: binding; conditions: 10 µM, 1 hour
# Method in brief: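 SW480 cells were grown in 15-cm dishes, trypsinized at about 80% confluence, and kept live in the incubator for 1 h. Cells were then pelleted at 480 x g for 5 min, washed with PBS and resuspended in PBS with protease inhibitors. Total protein per lane was checked on stain-free gels alongside immunoblotting of ALDH1B1.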
# wild-type colon PDOs = experiment: Patient-derived organoid viability; format: cell-based, human; conditions: seven days treatment; compared with tumor PDOs
# Method in brief: as §2
# SW480 cells = experiment: Thermal proteome profiling; format: binding, human; conditions: 2 µM, 1 hour; cutoffs ΔTm ≥ 1.5 °C and P < 0.05
# [5] = tested on: E124G/N457G mutant-expressing cells; format: cell-based, human
# Method in brief: as §1
# [6] = molecular target: T3, ALDH1B1 (aldehyde dehydrogenase 1B1), …; experiment: crystal structure; conditions: remark: other sources report otherwise
molecule,measurement,setting,value
"CCN(CC)c1ccc(C=O)cc1 [DEAB, N,N-diethylaminobenzaldehyde]",cellular ALDH1B1 activity (ALDEFLUOR signal),ALDH1B1,abrogated
O=c1[nH]cc(F)c(=O)[nH]1 [5-FU],loss of sensitivity of 5-FU-resistant SW480 line versus parental line,[1],approximately 20 fold
COc1cc(Cl)ccc1C1=CN(c2ccc(-c3ccccc3OC)cc2)C2=NCCCN12.O=CO [IGUANA-1],growth of colorectal adenocarcinoma PDOs,[2],inhibit the growth of each line
same,inhibitor sensitivity of ALDH1B1 variants,[3],markedly reduced inhibitor sensitivity
same,thermal stabilization of ALDH1B1,[4],stabilizes endogenous ALDH1B1
same,sensitivity of wild-type colon PDOs,wild-type colon PDOs,less sensitive
same,"inhibitor-dependent change in thermal stability (ΔTm), proteome-wide",SW480 cells,largest inhibitor-dependent increase in thermal stability
same,resistance of mutant-expressing spheroid cultures versus wild-type ALDH1B1,[5],more resistant
"ALDH1B1 (aldehyde dehydrogenase 1B1), human recombinant, mitochondria-targeting sequence removed, P30837 18-517 (enzyme) RYSSAAALPSPILNPDIPYNQLFINNEWQDAVSKKTFPTVNPTTGEVIGHVAEGDRADVDRAVKAAREAFRLGSPWRRMDASERGRLLNRLADLVERDRVYLASLETLDNGKPFQESYALDLDEVIKVYRYFAGWADKWHGKTIPMDGQHFCFTRHEPVGVCGQIIPWNFPLVMQGWKLAPALATGNTVVMKVAEQTPLSALYLASLIKEAGFPPGVVNIITGYGPTAGAAIAQHVDVDKVAFTGSTEVGHLIQKAAGDSNLKRVTLELGGKSPSIVLADADMEHAVEQCHEALFFNMGQCCCAGSRTFVEESIYNEFLERTVEKAKQRKVGNPFELDTQQGPQVDKEQFERVLGYIQLGQKEGAKLLCGGERFGERGFFIKPTVFGGVQDDMRIAKEEIFGPVQPLFKFKKIEEVVERANNTRYGLAAAVFTRDLDKAMYFTQALQAGTVWVNTYNIVTCHTPFGGFKESGNGRELGEDGLKAYTEVKTVTIKVPQKNS",stoichiometry N,[6],4
